Assay outcomes deposited in PubChem by several laboratories.
Shown are actives, neighbours in structure and some others; about 1.6% of the full set was active somewhere.
GASC-1 inh – inhibitors of human GASC-1 (JMJD2C) demethylase. actives 0.069% (n = 330,000). inhibition, % at 2.35 µM. Q9H3R0. AID 2099. GST-JMJD2C(1-420) H3K9me3 demethylation, DELFIA europium;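 active means more than half of a compound's replicate wells show inhibition beyond 50%, single wells judged on their own value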;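 further: signal counts dimethyl H3K9 product captured on neutravidin plate; 0% = median of DMSO wells and 100% = 0.3 times that DMSO median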
Target sequence (Q9H3R0 1-420 limits assumed): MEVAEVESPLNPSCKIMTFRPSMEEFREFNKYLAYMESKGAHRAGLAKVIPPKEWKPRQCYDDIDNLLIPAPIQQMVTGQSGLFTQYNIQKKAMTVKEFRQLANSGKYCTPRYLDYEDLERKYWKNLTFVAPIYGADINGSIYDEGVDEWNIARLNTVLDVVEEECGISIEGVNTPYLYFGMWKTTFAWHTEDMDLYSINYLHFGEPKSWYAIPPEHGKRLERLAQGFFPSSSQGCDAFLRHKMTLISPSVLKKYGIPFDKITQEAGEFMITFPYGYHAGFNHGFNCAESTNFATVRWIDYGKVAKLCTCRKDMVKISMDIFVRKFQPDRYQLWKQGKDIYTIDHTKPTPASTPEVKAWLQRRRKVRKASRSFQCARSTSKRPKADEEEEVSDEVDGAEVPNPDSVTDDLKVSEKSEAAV
TDP2 inh – TDP2 (human) inhibition, absorbance primary screen | inhibition, % at 12.8 µM | recombinant TDP2, T5PNP hydrolysis, p-nitrophenol absorbance 415 nm | O95551 | actives 0.34% (n = 370,000);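 active means inhibition above the mean of all tested compounds plus 3 SD, set per campaign, cut at about 25% in these data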;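 further: 0% = DMSO with enzyme and 100% = buffer with substrate but no TDP2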
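System – recombinant human TDP2 · Quantity – TDP2 enzyme at 120 nM final · Doses – single concentration, 12.8 µM nominal, with 1% DMSO · Incubation – 2 h at 37 °C · Measured by – epi absorbance of p-nitrophenol freed from T5PNP by hydrolysis · Read-out – % inhibition relative to enzyme-containing and enzyme-free wells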
PAD4 inh – inhibitors of human PAD4. Q9UM07. recombinant PAD4, RCA probe fluorescence polarization. inhibition, % at 6.36 µM. actives 0.41% (n = 330,000). AID 485272;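 active means percent inhibition above a cutoff equal to the mean of all tested compounds plus 3 SD, cut at about 15% in these data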;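 further: 0% = PAD4 with RCA probe and DMSO and 100% = probe without PAD4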
GSTO1 inh – counter-screen for RBBP9 inhibitors: inhibitors of human GSTO1; P78417; recombinant GSTO1, activity-based probe fluorescence polarization; inhibition, % at 5.96 µM; actives 1.1% (n = 300,000);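 active means inhibition above the campaign mean inhibition plus 3 SD, cut at about 35% in these data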;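 further: 0% = GSTO1-1 with DMSO and 100% = wells lacking GSTO1-1 enzyme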
Apaf1 inhib – human Apaf-1 inhibition | actives 0.71% (n = 330,000) | reconstituted apoptosome caspase-3 activity, DEVD-Rh110 fluorescence | inhibition, % at 20 µM; active means inhibition of at least 40% at 20 µM;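 further: plate controls were DMSO wells for no effect and DEVD-CHO caspase inhibitor wells for full effect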
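System: Apoptosome proteins | Medium: Hepes pH 7.5 with detergent and BSA | Also added: Cytochrome c trigger plus (Z-DEVD)2-Rh110 caspase-3 substrate | Incubation: 30 min compound preincubation, 50 min activation, room temperature | Detection: Rhodamine 110 fluorescence at Ex 480/Em 540 nm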
SUMO HTRF inh – SUMOylation inhibition; HTRF SUMOylation assay, SAE1/SAE2 + UBC9, in vitro; actives 0.36% (n = 290,000); inhibition, % at 35 µM; in the data active means inhibition above about 50%, passing the limit was not always enough
Apaf-1 inh conf – confirmation of Apaf-1 inhibitors | shares compounds with Apaf1 inhib | reconstituted apoptosome, caspase-3 DEVD-Rh110 fluorescence | inhibition, % at 20 µM | actives 25% (n = 1,800) | AID 504614;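 active means mean inhibition of at least 40% at 20 µM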;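 further: plate controls were DMSO wells for no effect and DEVD-CHO caspase inhibitor control wells for full effect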
Rh110 interf inh – Rh110 signal interference in Apaf-1 inhibitor counter-screen. AID 504615. 1,800 tested, under 10 active. Rh110 fluorescence interference, quenched caspase reaction. activation (fluorescence interference), % at 20 µM. shares compounds with Apaf1 inhib;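 active means signal rise of 40% or more at 20 µM, treated as a fluorescence artifact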
Numbers without * were called inactive.

For Cc1cc(N/N=C/c2ccccc2)nc(N2CCOCC2)n1 the results were GASC-1 inh 0, TDP2 inh 7, PAD4 inh 5, GSTO1 inh -6, Apaf1 inhib 1 and SUMO HTRF inh 23.
Screening CC(C)(C)NC(=O)C[C@H]1C[C@H](C(=O)N2CCCCC2)[C@@]2(CCc3ccccc3)c3[nH]c4cc(-c5ccco5)ccc4c3CCN2C1=O returned TDP2 inh -2, PAD4 inh 2 and Apaf1 inhib 15.
For CC(C)N1CCc2c(sc(NC(=O)c3ccc(S(=O)(=O)N4CCc5ccccc54)cc3)c2C(N)=O)C1 the results were GASC-1 inh -1, PAD4 inh 2, GSTO1 inh -20, Apaf1 inhib 46*, SUMO HTRF inh -24, Apaf-1 inh conf 3 and Rh110 interf inh 1.
C[C@H]1[C@@H](OC(=O)Nc2ccc(C#N)cc2)CC[C@@]23CCCN2C(=O)CCC[C@@H]13 was read as TDP2 inh -2.
For CC(C)=CCC/C(C)=C/CN1CC(=O)N2[C@H](C[C@@]3(n4ccc5ccccc54)c4ccccc4N(S(=O)(=O)c4ccccc4)[C@@H]23)C1=O the results were TDP2 inh -6.
COc1cc(OC)cc(-c2sc3ccc(OC)cc3c2-c2ccc(OCCN3CCCCC3)cc2)c1 was read as PAD4 inh -3, Apaf1 inhib 60*, Apaf-1 inh conf -3 and Rh110 interf inh 9.
`Cc1ccc(-n2c(SCC(=O)OC(C)C)nnc2-c2ccccn2)cc1` gave GASC-1 inh 5, TDP2 inh 8, PAD4 inh 5, GSTO1 inh 0, Apaf1 inhib 6 and SUMO HTRF inh 31.
For CCN(CC)C(=O)[C@H]1C[C@H](CC(=O)NCc2cccc(C(F)(F)F)c2)C(=O)N2CCc3c([nH]c4ccc(Cl)cc34)[C@]12C the results were TDP2 inh -4, PAD4 inh -1, Apaf1 inhib 46*, Apaf-1 inh conf 29 and Rh110 interf inh 17.
`CN(C)CCCNC(=O)C[C@H]1C[C@H](C(=O)N2CCCCC2)[C@@]2(C)c3[nH]c4cc(-c5ccco5)ccc4c3CCN2C1=O` gave TDP2 inh 7, PAD4 inh 4, Apaf1 inhib 42*, Apaf-1 inh conf 5 and Rh110 interf inh 1.
For COC(=O)CCC(=O)OC1(C)C(=O)C=C2C=C(C3CC3)N(CCc3c[nH]c4ccccc34)C=C2C1=O (stereo not drawn) the results were GASC-1 inh -1, TDP2 inh 11, PAD4 inh 11, GSTO1 inh 28, Apaf1 inhib 28 and SUMO HTRF inh 21.
Screening Nc1ncc(Br)cc1N=Cc1ccccc1 returned GASC-1 inh -5, TDP2 inh 9, PAD4 inh 1, GSTO1 inh 7, Apaf1 inhib 62*, SUMO HTRF inh 23, Apaf-1 inh conf 8 and Rh110 interf inh -2.
CCCCNC(=O)C(C)N(CCN(C)C)C(=O)CCCN1C(=O)NC(c2ccc([N+](=O)[O-])cc2)C(C(=O)OCc2ccccc2)=C1C (stereo not drawn) was read as PAD4 inh 1, Apaf1 inhib 45*, Apaf-1 inh conf 14 and Rh110 interf inh 8.
`C=CCNC(=O)N1CCC(c2nc3ccc(Cl)cc3[nH]2)CC1` gave TDP2 inh -11.
CCOc1ccccc1N1CSC2=C(C#N)C(c3c(OC)ccc4ccccc34)CC(=O)N2C1 (stereo not drawn) was read as GASC-1 inh 8, TDP2 inh 1, PAD4 inh -12, GSTO1 inh 15, Apaf1 inhib 41*, SUMO HTRF inh 42, Apaf-1 inh conf 22 and Rh110 interf inh 4.
